Several values for one entry are separate records, joined by “and”; a condition that tells them apart may be missing. Equal entries are not always repeated. Where two headings read alike, the source gives them in different places.
Columns and labels:
[1] = system: H. anomala cells (alternative oxidase pathway); assay: Induction of cyanide-resistant respiration in H. anomala cells; assay type: cell-based, Hansenula (Pichia) anomala; settings: 10 μM inhibitor, cells shaken aerobically at 30°C for 2 hours; None = 0.181
[2] = system: cytochrome b in H. anomala mitochondria; assay: Reduction of cytochrome b in H. anomala mitochondria; assay type: biochemical, Hansenula (Pichia) anomala
[3] = system: H. anomala mitochondria; assay: Superoxide anion generation in H. anomala mitochondria; assay type: biochemical, Hansenula (Pichia) anomala
Summary of the method: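 Pre-incubated at 30°C in a chemiluminescence reader, then succinate added and inhibitors added in sequence. Read-out was the chemiluminescence peak-height increase sensitive to 0.5 µM superoxide dismutase.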

[4] = molecular target: purified bovine cytochrome bc1 complex (Bos taurus, UniProt P00157+P13272); assay: Cytochrome reduction by DBH2 in purified bovine cytochrome bc1 complex; assay type: biochemical
[5] = molecular target: T1, Rb. capsulatus cytochrome bc1 complex (Rhodobacter capsulatus, UniProt D5ANZ2+D5ANZ3); assay type: biochemical; settings: for Inhibition of re-reduction of cytochromes c (Qo site forward reaction): pH 7.0, Eh 100 mV
T1 sequence (D5ANZ3 1-437): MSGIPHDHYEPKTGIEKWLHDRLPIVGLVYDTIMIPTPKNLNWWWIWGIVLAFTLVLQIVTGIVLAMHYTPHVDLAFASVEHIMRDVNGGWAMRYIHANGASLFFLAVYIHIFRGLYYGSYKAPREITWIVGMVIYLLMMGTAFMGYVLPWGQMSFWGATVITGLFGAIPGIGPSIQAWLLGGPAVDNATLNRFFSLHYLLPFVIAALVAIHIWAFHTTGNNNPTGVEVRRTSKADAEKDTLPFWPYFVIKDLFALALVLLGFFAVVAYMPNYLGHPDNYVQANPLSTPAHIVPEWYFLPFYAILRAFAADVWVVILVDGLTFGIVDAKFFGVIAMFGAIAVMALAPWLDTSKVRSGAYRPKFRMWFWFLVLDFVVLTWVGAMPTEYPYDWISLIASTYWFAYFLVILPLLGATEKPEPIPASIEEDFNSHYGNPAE
T1 sequence (D5ANZ2 1-191): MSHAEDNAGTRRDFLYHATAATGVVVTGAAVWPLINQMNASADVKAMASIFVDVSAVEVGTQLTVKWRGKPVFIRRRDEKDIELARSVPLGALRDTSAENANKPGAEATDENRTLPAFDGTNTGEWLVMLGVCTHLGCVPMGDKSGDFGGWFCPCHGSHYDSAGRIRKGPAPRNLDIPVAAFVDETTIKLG
T1 sequence (D5ANZ4 22-279 partner): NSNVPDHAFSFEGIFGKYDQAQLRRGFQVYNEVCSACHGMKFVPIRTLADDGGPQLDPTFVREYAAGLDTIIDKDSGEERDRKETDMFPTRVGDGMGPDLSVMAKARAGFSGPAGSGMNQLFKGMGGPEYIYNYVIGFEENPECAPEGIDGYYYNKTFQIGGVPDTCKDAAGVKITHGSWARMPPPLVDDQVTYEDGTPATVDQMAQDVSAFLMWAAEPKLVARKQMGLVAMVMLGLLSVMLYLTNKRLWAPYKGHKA
Summary of the method: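 Rb. capsulatus chromatophores normalised to reaction centre (0.28 µM), with redox mediators and 2.5 µM valinomycin. Qo forward: 50 mM MOPS pH 7.0, 100 mM KCl, Eh 100 mV. Qi reverse: 50 mM glycine-NaOH pH 9.5, 100 mM KCl, 10 µM myxothiazol, Eh 125 mV.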

[6] = molecular target: T2, Rieske iron-sulfur protein of Rb. capsulatus cytochrome bc1 complex (Rhodobacter capsulatus, UniProt D5ANZ2+D5ANZ3); assay: EPR spectra of the reduced Rieske iron-sulfur protein in chromatophore membranes; assay type: binding; settings: 10 to 30 μM inhibitor, ascorbate-reduced chromatophore membranes, 20 K
T2 sequence (D5ANZ3 1-437): T1 sequence (D5ANZ3 1-437)
T2 sequence (D5ANZ2 1-191): T1 sequence (D5ANZ2 1-191)
T2 sequence (D5ANZ4 22-279 partner): T1 sequence (D5ANZ4 22-279 partner)

[7] = system: rat liver mitochondria; assay: Succinate-dependent O2 uptake activity in rat liver mitochondria; assay type: biochemical
[8] = 10 μM antimycin A3 added after 15 mM succinate + 10 μM ascochlorin
[9] = 10 μM inhibitor added after 15 mM succinate
[10] = 10 μM inhibitor added after 15 mM succinate + 10 μM antimycin A3

Compound: CCCC[C@H]1C(=O)O[C@H](C)[C@H](NC(=O)c2cccc(NC=O)c2O)C(=O)O[C@@H](C)[C@@H]1OC(=O)CC(C)C [Antimycin A3]
- CN−-resistant O2 uptake activity [1]: 7.77 nmol O2/min/mg wet cells
- ΔA 560–575 × 10^2 (cytochrome b reduction) [2, 8]: 0.94
- ΔA 560–575 × 10^2 (cytochrome b reduction) ([2]; 10 μM antimycin A3 added after 15 mM succinate + 10 μM myxothiazol): 1.08
- ΔA 560–575 × 10^2 (cytochrome b reduction) [2, 9]: 1.27 and 1.28
- Chemiluminescence Intensity (superoxide anion generation) [3, 8]: 3.6 10^5 counts/min
- Chemiluminescence Intensity (superoxide anion generation) [3, 9]: 8.8 10^5 counts/min and 9.1 10^5 counts/min

Compound: CC(/C=C/[C@@]1(C)[C@H](C)CCC(=O)[C@@H]1C)=C\Cc1c(O)c(Cl)c(C)c(C=O)c1O [Ascochlorin]
- CN−-resistant O2 uptake activity [1]: 7.42 nmol O2/min/mg wet cells
- ΔA 560–575 × 10^2 (cytochrome b reduction) [2, 9]: 0.92
- ΔA 560–575 × 10^2 (cytochrome b reduction) [2, 10]: 0.85
- Chemiluminescence Intensity (superoxide anion generation) [3, 9]: 2.6 10^5 counts/min
- Chemiluminescence Intensity (superoxide anion generation) [3, 10]: 4.6 10^5 counts/min
- Extent of rapid reduction of cytochrome c1 ([4]; 3 μM bovine bc1, 31 μM ascochlorin, DBH2 25 μM, by the first spectrum): about 20%
- Rapid reduction of cytochrome bH and c1 ([4]; ascochlorin and antimycin both present, 240 μM ascochlorin): about half
- Further decrease of the extent of the fast reactions ([4]; ascochlorin increased from 31 to 360 μM, compared to Fig. 4C): about a factor of two
- Inhibition of re-reduction of cytochromes c (Qo site forward reaction) ([5]; 1 μM): partially
- Inhibition of re-reduction of cytochromes c (Qo site forward reaction) ([5]; 10 μM): fully
- Inhibition of Qi site-mediated cytochrome b reduction (reverse reaction) ([5]; 1 or 10 μM, 10 μM myxothiazol, pH 9.5, Eh 125 mV): completely inhibited
- Effect on the Rieske ISP gx EPR transition [6]: changes the gx transition

Compound: O=C1C(O)=C([C@H]2CC[C@H](c3ccc(Cl)cc3)CC2)C(=O)c2ccccc21 [Atovaquone]
- CN−-resistant O2 uptake activity [1]: 0.202 nmol O2/min/mg wet cells

Compound: CC(=CCc1c(O)cc(C)c(C=O)c1O)CCC1(C)C(C)CCC(=O)C1C (centres unmarked) [LL-Z1272 ε]
- Inhibition relative to that seen using ascochlorin [7]: about 1/300

Compound: CO/C(=C/C(N)=O)[C@H](C)[C@H](/C=C/c1csc(-c2csc([C@@H](C)/C=C/C=C/C(C)C)n2)n1)OC [Myxothiazol]
- CN−-resistant O2 uptake activity [1]: 0.375 nmol O2/min/mg wet cells
- ΔA 560–575 × 10^2 (cytochrome b reduction) [2, 9]: 1.16
- ΔA 560–575 × 10^2 (cytochrome b reduction) [2, 10]: 1.03
- Chemiluminescence Intensity (superoxide anion generation) [3, 10]: 5.4 10^5 counts/min

Compound: CCCCCCCCCC1=C(O)C(=O)c2scnc2C1=O [NHDBT, nonylhydroxydioxobenzothiazole]
- CN−-resistant O2 uptake activity [1]: 0.225 nmol O2/min/mg wet cells

Compound: C/C=C(C)/C=C/C=C/[C@H](OC)[C@@H](C)[C@@H](OC)[C@@H](C)CCc1oc2c(O)c(OC)cc(OC)c2c(=O)c1C [Stigmatellin]
- CN−-resistant O2 uptake activity [1]: 0.433 nmol O2/min/mg wet cells

Compound: CCCCCC[C@H]1C(=O)O[C@H](C)[C@H](NC(=O)c2cccc(NC=O)c2O)C(=O)O[C@@H](C)[C@@H]1OC(=O)CC(C)C [antimycin A]
- Extent of rapid reduction of cytochrome bL ([4]; 3 μM bovine bc1, 30 μM antimycin A, DBH2 25 μM): about 20%
- Level of cytochrome b reduction after reoxidation ([4]; 30 μM antimycin A, within a few minutes): about 10%

Compound: Funiculosin
- CN−-resistant O2 uptake activity [1]: 3.12 nmol O2/min/mg wet cells
